Data taken from ChEMBL document CHEMBL1138239, “Probing molecular interactions within class II MHC Aq/glycopeptide/T-cell receptor complexes associated with collagen-induced arthritis” (2007).
*1 amine or outer side, *2 acyl side, *3 side chain or, on linkers, in order; H or OH if unused. Where a SMILES comes first, the peptide text is derived from it. [ ]: non-standard residue; d: D form. X4 = NC[C@@H](CC[C@H](N[*:1])C(=O)[*:2])O[C@@H]1O[C@H](CO)[C@H](O)[C@H](O)[C@H]1O; X2 = C[C@H](N[*:1])C(=O)CCC(=O)[*:2]; X5 = C[C@@H](/C=C/CC(=O)[*:2])N[*:1]

Columns and labels:
Assay type in all cases: functional, Mus musculus
[1] = Induction of immune response of T-cell HCQ.3 hybridoma in presence of antigen-presenting spleen cells expressing Aq assessed as drug concentration required to induce IL2 secretion after 24 hrs by ELISA
Procedure, shortened: (§1)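 5 × 10⁴ hybridoma cells co-cultured with 5 × 10⁵ syngeneic spleen cells and glycopeptide at 0, 0.00128, 0.0064, 0.032, 0.16, 0.8, 4, 20 µM for 24 h. Supernatant frozen, then IL-2 measured by sandwich ELISA (rat anti-mouse IL-2 capture and biotin detection, DELFIA read-out) against a recombinant mouse IL-2 standard. Score is the lowest concentration giving IL-2 at 6% of the maximal response to the native CII259-273 glycopeptide reference.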

[2] = Induction of immune response of T-cell HCQ.2 hybridoma in presence of antigen-presenting spleen cells expressing Aq assessed as drug concentration required to induce IL2 secretion after 24 hrs by ELISA; procedure, shortened: as §1
[3] = Induction of immune response of T-cell HD13.9 hybridoma in presence of antigen-presenting spleen cells expressing Aq assessed as drug concentration required to induce IL2 secretion after 24 hrs by ELISA; procedure, shortened: as §1
[4] = Induction of immune response of T-cell 22a1-7E hybridoma in presence of antigen-presenting spleen cells expressing Aq assessed as drug concentration required to induce IL2 secretion after 24 hrs by ELISA; procedure, shortened: as §1
[5] = Induction of immune response of T-cell HMIR.2 hybridoma in presence of antigen-presenting spleen cells expressing Aq assessed as drug concentration required to induce IL2 secretion after 24 hrs by ELISA; procedure, shortened: as §1
[6] = Induction of immune response of T-cell HCQ.6 hybridoma in presence of antigen-presenting spleen cells expressing Aq assessed as drug concentration required to induce IL2 secretion after 24 hrs by ELISA; procedure, shortened: as §1
[7] = Induction of immune response of T-cell HD13.10 hybridoma in presence of antigen-presenting spleen cells expressing Aq assessed as drug concentration required to induce IL2 secretion after 24 hrs by ELISA; procedure, shortened: as §1
[8] = Induction of immune response of T-cell HNC.1 hybridoma in presence of antigen-presenting spleen cells expressing Aq assessed as drug concentration required to induce IL2 secretion after 24 hrs by ELISA; procedure, shortened: as §1

Compound | Activity [1] | Activity [2] | Activity [3] | Activity [4] | Activity [5] | Activity [6] | Activity [7] | Activity [8]
CC[C@H](C)[C@H](NC(=O)CN)C(=O)N[C@@H](C)C(=O)CCC(=O)N[C@@H](Cc1ccccc1)C(=O)N[C@@H](CC[C@H](CN)O[C@@H]1O[C@H](CO)[C@H](O)[C@H](O)[C@H]1O)C(=O)NCC(=O)N[C@@H](CCC(=O)O)C(=O)N[C@@H](CCC(N)=O)C(=O)NCC(=O)N1CCC[C@H]1C(=O)N[C@@H](CCCCN)C(=O)NCC(=O)N[C@@H](CCC(=O)O)C(=O)N[C@H](C(=O)O)[C@@H](C)O (H-GI[X2]F[X4]GEQGPKGET-OH) | 0.8 µM | 0.8 µM | 0.8 µM | 4 µM | 4 µM | 0.8 µM | 0.8 µM | 4 µM
CC[C@H](C)[C@H](NC(=O)CN)C(=O)N[C@@H](C)/C=C/CC(=O)N[C@@H](Cc1ccccc1)C(=O)N[C@@H](CC[C@H](CN)O[C@@H]1O[C@H](CO)[C@H](O)[C@H](O)[C@H]1O)C(=O)NCC(=O)N[C@@H](CCC(=O)O)C(=O)N[C@@H](CCC(N)=O)C(=O)NCC(=O)N1CCC[C@H]1C(=O)N[C@@H](CCCCN)C(=O)NCC(=O)N[C@@H](CCC(=O)O)C(=O)N[C@H](C(=O)O)[C@@H](C)O (H-GI[X5]F[X4]GEQGPKGET-OH) | 20 µM | 20 µM |  |  |  | 20 µM |  | 
